Source: publication PMC4065287 (Diabetes Therapy, 2014)
“And” between values parts separate entries of the source, which are not always exact repeats. Identical values can stand only once. “Also recorded” adds a separate entry of the source. Like-named read-outs stand apart in the source and are kept apart here.

Experiments:
[1] = tested on: Escherichia coli strain WP2 uvrA; conditions: maximum concentrations (≤5,000 μg/plate) with or without metabolic activation
[2] = tested on: hormone receptors; conditions: cited from earlier work
[3] = in vivo; conditions: both, Sprague-Dawley, rat, plasma, po, 200 mg/kg per day
[4] = tested on: more than 330 receptors, enzymes, ion channels, and transporters; conditions: cited from earlier work
[5] = cited from earlier work
[6] = tested on: CD-1 mice; conditions: for carcinogenicity: oral gavage up to 24 months
[7] = chronic toxicology studies; cited from earlier work
[8] = tested on: Chinese hamster ovary (CHO) cells
[9] = 2-year rodent carcinogenicity studies
[10] = tested on: bone marrow polychromatic erythrocytes
[11] = tested on: Beagle dogs
[12] = tested on: Salmonella typhimurium stains TA98, TA100, TA1535, and TA1537; conditions: maximum concentrations (≤5,000 μg/plate) with or without metabolic activation
[13] = human plasma after 10 mg MRHD of dapagliflozin; cited from earlier work
[14] = Urinary exposure extrapolations from bridging studies; assay type: in vivo; conditions: mice, rats, and dogs
[15] = tested on: EJ-1 tumor xenografts; experiment: In vivo mouse xenograft study, EJ-1; set-up: species or system athymic nude mice
[16] = human subjects, 10 mg dose; cited from earlier work
[17] = tested on: primary hepatocyte cultures; conditions: single oral dose up to 700 mg/kg
[18] = cited from earlier work; remark: listed apart in the source
[19] = tested on: SGLT2; conditions: cited from earlier work
[20] = tested on: human bladder transitional cell carcinoma (TCC) cell lines (T24, TCCSUP, UM-UC-3, J82, SW780, and EJ-1); experiment: In vitro cell proliferation of bladder TCC cell lines with test compounds; assay type: cell-based; conditions: 0.2, 2, 20 μg/mL, serum-free medium, 72 h
Procedure, shortened: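 Low-passage TCC lines (<6 months from thaw) were seeded at 20,000 or 40,000 cells/well in RPMI 1640 + 10% FBS. After 24 h adherence and 24 h serum-free, cells got medium-only vehicle or test compound (0.2, 2, 20 μg/mL) serum-free for 72 h. Controls were a return to 10% FBS and continuous serum. Percent confluence was imaged every 2 h to build growth curves.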

[21] = tested on: Harlan SD rats
[22] = tested on: liver, skeletal muscle, kidney, and adipose tissues; conditions: male ZDF rats vs vehicle
[23] = tested on: peripheral blood lymphocytes; conditions: up to 200 mg/kg per day for 1 month
[24] = tested on: CD-1 mice; conditions: 2-year study; cited from earlier work
[25] = tested on: SD rats; conditions: cited from earlier work
[26] = tested on: TCC cell lines (T24, TCCSUP, UM-UC-3, J82, and SW780); experiment: In vitro cell proliferation of bladder TCC cell lines with increasing glucose; assay type: cell-based, human
Procedure, shortened: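 Five TCC lines seeded at 40,000 or 80,000 cells/well in RPMI 1640 with 10% FBS, glucose set to 11 (control), 25, 35 or 50 mM. Cells were incubated 145 h in the incubator with live-cell imaging. Percent confluence was read every 2 h and growth curves were built over 145 h.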

CCOc1ccc(Cc2cc([C@@H]3O[C@H](CO)[C@@H](O)[C@H](O)[C@H]3O)ccc2Cl)cc1 [dapagliflozin, (2S,3R,4R,5S,6R)-2-[4-chloro-3-(4-ethoxybenzyl)phenyl]-6-(hydroxymethyl)tetrahydro-2H-pyran-3,4,5-triol]
bacterial reverse-mutation assay [1]: negative
binding to hormone receptors [2]: did not bind
Cmax [3]: 63 to 74 µg/mL
off-target interactions [4]: no off-target interactions
overall incidence of malignancies and unspecified tumors ([5]; July 15, 2011 cutoff (control 1.4%)): 1.5%
urinary bladder tumors, incidence rate ([5]; dapagliflozin groups (placebo 0.03)): 0.15
urinary bladder tumors, number of cases ([5]; dapagliflozin groups (placebo 1)): 9
bladder cancer cases, percent of patients ([5]; of 5,501 patients, July 15, 2011 cutoff): 0.16%
exposure (AUC) multiple relative to human AUC at 10 mg ([6]; females 2 mg/kg per day): ~11 ×
exposure (AUC) multiple relative to human AUC at 10 mg ([6]; females 10 mg/kg per day): ~52 ×
exposure (AUC) multiple relative to human AUC at 10 mg ([6]; females 20 mg/kg per day): ~105 ×
carcinogenicity ([6]; females, doses ≤20 mg/kg per day): not carcinogenic
incidence of background tumors or time to onset ([6]; lymphoreticular, uterus and cervix, lung, liver neoplasms): did not increase the incidence
urinary bladder hyperplasia versus control ([6]; male mice): did not increase urinary bladder hyperplasia
exposure (AUC) multiple relative to human AUC at 10 mg ([6]; males 5 mg/kg per day): approximately 4 ×
exposure (AUC) multiple relative to human AUC at 10 mg ([6]; males 15 mg/kg per day): ~14 ×
exposure (AUC) multiple relative to human AUC at 10 mg ([6]; males 40 mg/kg per day): ~72 ×
carcinogenicity ([6]; males, doses ≤40 mg/kg per day): not carcinogenic
levels of urinary glucose [7]: 400 to 500 mM
level that produced cytogenetic alterations in vitro [8]: 100 µg/mL
chromosomal aberration induction ([8]; absence of S9 stimulation): negative
clastogenic concentrations relative to total C max in humans with MRHD 10 mg ([8]; with metabolic stimulation): ≥ 735 times
levels of urinary glucose [9]: ~200 mM
bone marrow micronucleus genotoxicity ([10]; 2 weeks, up to 250 mg/kg per day): not genotoxic
bone marrow micronucleus genotoxicity ([10]; 3 days, up to 700 mg/kg per day): not genotoxic
proliferative or hyperplastic changes of the urinary bladder ([11]; 1 year): did not show dapagliflozin-related proliferative or hyperplastic changes
exposure multiple of human clinical exposure ([11]; 1 year, supratherapeutic doses): > 3,300 × and > 3,000 ×
urinary glucose excretion ([11]; treated dogs (control 5–13 mg per day)): 8,711–32,200 mg per day
bacterial reverse-mutation assay [12]: negative
maximum observed plasma concentration (C max) [13]: 0.136 µg/mL
extrapolated urinary concentrations relative to humans [14]: > 700 ×
body weight of treated animals ([15]; EJ-1 and UM-UC-3 xenograft mice): no effect
exposure multiple of human clinical exposures ([15]; EJ-1 and UM-UC-3 xenograft mice, parent): up to 75 ×
growth of tumor xenografts ([15]; mouse, in vivo): no effect; also recorded: similar
urinary glucose, mean [16]: 166 mM
unscheduled DNA synthesis [17]: did not induce an increase
oral bioavailability [18]: good
volume of distribution [18]: high
selectivity for SGLT2 than for SGLT1 [19]: 1,200 ×
in vitro TCC proliferation [20]: did not affect
carcinogenicity ([21]; doses up to 10 mg/kg per day): not carcinogenic
exposure (AUC) multiple relative to human AUC at 10 mg ([21]; females 0.5 mg/kg per day): ~9 ×
exposure (AUC) multiple relative to human AUC at 10 mg ([21]; females 2 mg/kg per day): ~34 ×
microscopic changes in the kidney ([21]; males only): exacerbation in severity of CPN and increased incidence and severity of minimal to marked atypical hyperplasia of renal cortical tubules
neoplasms affecting the renal tubules, adrenal gland, or testicular Leydig cells ([21]; rat, in vivo): no dapagliflozin-related neoplasms
tumors or preneoplastic lesions in the urinary bladder ([21]; rat, in vivo): no indications of any dapagliflozin-related tumors or preneoplastic lesions
probe sets showing significant changes [22]: less than 1%
AUC multiple of MRHD [23]: ≤ 2,602 × MRHD
C max multiple of MRHD [23]: ≤ 544 × MRHD
clastogenicity in peripheral blood lymphocytes [23]: no evidence of clastogenicity

Cc1ccc([C@@H]2O[C@H](CO)[C@@H](O)[C@H](O)[C@H]2O)cc1Cc1ccc(-c2ccc(F)cc2)s1 [canagliflozin]
exposure multiple of clinical exposures [24]: 14 ×
incidence of neoplasms or preneoplastic lesions [24]: did not increase the incidence
exposure multiple with increased incidence of neoplasms of the adrenals [25]: ≥ 12 ×
exposure multiple with increased incidence of neoplasms of the renal tubules [25]: ≥ 12 ×
selectivity for SGLT2 than for SGLT1 [19]: 200 ×

OC[C@H]1OC(O)[C@H](O)[C@@H](O)[C@@H]1O (some centres unmarked) [glucose]
reduction of growth ([26]; J82, 25 mM): 37%
growth ([26]; SW780, 25 mM): did not substantially alter
growth ([26]; T24, 25 mM): did not substantially alter
reduction of growth ([26]; T24, 35 mM): 83%
reduction of growth ([26]; TCCSUP, 25 mM): 42%
reduction of growth ([26]; UM-UC-3, 25 mM): 73%
growth ([26]; all cell lines at 35 mM and 50 mM, except T24 at 35 mM): completely inhibited
